Data: ChEMBL document CHEMBL2086359, “Tormentic acid derivatives: synthesis and apoptotic activity” (Eur J Med Chem, 2012)
Active and inactive are the calls of the source. The calls are words filed in the database; no cut-off is given here.

Experiments:
[1] = Cytotoxicity against human 518A2 cells after 96 hrs by SRB assay; type: functional, cell-based
Summary of the method: (§1)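 Monolayer cultures kept in RPMI 1640 with 10% heat-inactivated FBS and penicillin/streptomycin at 37 °C, 5% CO2. Exponentially growing cells were seeded and treated 24 h later with serial dilutions (0–30 µM) for 96 h, with DMSO or DMF at most 0.5% final. Cells were fixed with 10% TCA at 4 °C and stained with 0.4% SRB for about 30 min. Plates were washed with 1% acetic acid and the dye dissolved in 10 mM Tris base. Absorbance was read at 570 nm and survival taken relative to untreated controls. IC50 was estimated from dose–response curves, averaged from at least 5 independent experiments.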

A2780 = assay: Cytotoxicity against human A2780 cells after 96 hrs by SRB assay; type: functional, cell-based; summary of the method: as §1
8505C [2] = assay: Cytotoxicity against human 8505C cells after 96 hrs by SRB assay; type: functional, cell-based; summary of the method: as §1
A549 = assay: Cytotoxicity against human A549 cells after 96 hrs by SRB assay; type: functional, cell-based; summary of the method: as §1
[3] = Cytotoxicity against human A253 cells after 96 hrs by SRB assay; type: functional, cell-based; summary of the method: as §1
518A2 [4] = assay: Induction of apoptosis in human 518A2 cells after 24 to 48 hrs by DNA laddering assay; type: functional, cell-based
Summary of the method: (§2)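 About 1×10^6 cells were grown in 25 cm2 flasks to 80% and exposed to compound-loaded medium for 24–48 h, with blank medium as control. Cells were collected from the supernatant (300 g, 4 °C), washed in PBS and lysed. Lysates were digested with RNase for 2 h at 37 °C, then with proteinase K for 12 h at 50 °C. DNA was run on agarose gel electrophoresis ([…], 2 h).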

DLD-1 = assay: Cytotoxicity against human DLD1 cells after 96 hrs by SRB assay; type: functional, cell-based; summary of the method: as §1
MCF7 = assay: Cytotoxicity against human MCF7 cells after 96 hrs by SRB assay; type: functional, cell-based; summary of the method: as §1
NIH3T3 = assay: Cytotoxicity against mouse NIH/3T3 cells after 96 hrs by SRB assay; type: cell-based; summary of the method: as §1
8505C [5] = assay: Induction of apoptosis in human 8505C cells after 24 to 48 hrs by DNA laddering assay; type: functional, cell-based; summary of the method: as §2
[6] = Cytotoxicity against human WW030272 cells after 96 hrs by SRB assay; type: cell-based; summary of the method: as §1
518A2 [7] = assay: Induction of apoptosis in human 518A2 cells assessed as blebbing of nuclear membrane at 30 uM after 24 hrs by acridine orange based fluorescence microscopy analysis; type: functional, cell-based
Summary of the method: (§3)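 They were treated with 30 µM compound, and the next day washed with PBS and stained with acridine orange. Living cells were inspected by fluorescence microscopy for chromatin condensation and nuclear membrane blebbing.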

8505C [8] = assay: Induction of apoptosis in human 8505C cells assessed as induction of cell death after 24 to 48 hrs by AO/PI exclusion dye assay; type: functional, cell-based
Summary of the method: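 About 1×10^6 cells were grown in 25 cm2 flasks to 80% and given compound-loaded medium for 24–48 h, with blank medium as control. Cells were recovered from the supernatant (300 g, 4 °C), washed and resuspended in PBS. They were mixed 1:1 with AO/PI solution and viewed by fluorescence microscopy: green cells were scored as apoptotic, red as necrotic.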

8505C [9] = assay: Induction of apoptosis in human 8505C cells assessed as condensation of chromatin at 30 uM after 24 hrs by acridine orange based fluorescence microscopy analysis; type: functional, cell-based; summary of the method: as §3
8505C [10] = assay: Induction of apoptosis in human 8505C cells assessed as blebbing of nuclear membrane at 30 uM after 24 hrs by acridine orange based fluorescence microscopy analysis; type: functional, cell-based; summary of the method: as §3
518A2 [11] = assay: Induction of apoptosis in human 518A2 cells assessed as condensation of chromatin at 30 uM after 24 hrs by acridine orange based fluorescence microscopy analysis; type: functional, cell-based; summary of the method: as §3
8505C [12] = assay: Induction of apoptosis in human 8505C cells assessed as migration of phosphatidylserine from inner to outer cell membrane at 30 uM after 6 hrs by Annexin V-FITC/PI based FACS analysis; type: functional

Compound | IC50 [1] [µmol] | IC50 (A2780) [µmol] | IC50 (8505C [2]) [µmol] | IC50 (A549) [µmol] | IC50 [3] [µmol] | Activity (518A2 [4]) | IC50 (DLD-1) [µmol] | IC50 (MCF7) [µmol] | IC50 (NIH3T3) [µmol] | Activity (8505C [5]) | IC50 [6] [µmol] | Activity (518A2 [7]) | Activity (8505C [8]) | Activity (8505C [9]) | Activity (8505C [10]) | Activity (518A2 [11]) | Activity (8505C [12])
CC(=O)O[C@@H]1C[C@]2(C)[C@H]3CC=C4[C@H]5[C@](C(=O)O)(CC[C@@H](C)[C@@]5(C)O)CC[C@@]4(C)[C@]3(C)CC[C@H]2C(C)(C)[C@H]1O | > 30 | 24.3 | > 30 | > 30 | > 30 | Active | > 30 | 25.3 | > 30 | Active |  |  |  |  |  |  | 
CC(=O)O[C@H]1[C@H](O)C[C@]2(C)[C@H]3CC=C4[C@H]5[C@](C(=O)O)(CC[C@@H](C)[C@@]5(C)O)CC[C@@]4(C)[C@]3(C)CC[C@H]2C1(C)C | > 30 | 28.1 | > 30 | > 30 | > 30 | Active | > 30 | 26.2 | > 30 | Active |  |  |  |  |  |  | 
COC(=O)[C@]12CC[C@@H](C)[C@@](C)(O)[C@H]1C1=CC[C@@H]3[C@@]4(C)C[C@@H](O)[C@@H](O)C(C)(C)[C@@H]4CC[C@@]3(C)[C@]1(C)CC2 [EUSCAPHIC ACID METHYL ESTER] | 27.7 | 12.8 | 29.3 | 30.6 | 16.4 | Active | 35.8 | 17.8 | > 30 | Active | 23.4 |  |  |  |  |  | 
COC(=O)[C@]12CC[C@@H](C)[C@@](C)(O)[C@H]1C1=CC[C@@H]3[C@@]4(C)C=C(O)C(=O)C(C)(C)[C@@H]4CC[C@@]3(C)[C@]1(C)CC2 | 17.2 | > 30 | 25 | > 30 | > 30 | Active | > 30 | 26 | > 30 | Active |  |  |  |  |  |  | 
COC(=O)[C@]12CC[C@@H](C)[C@@](C)(O)[C@H]1C1=CC[C@@H]3[C@@]4(C)C[C@@H](O)[C@H](O)C(C)(C)[C@@H]4CC[C@@]3(C)[C@]1(C)CC2 [TORMENTIC ACID METHYL ESTER] | 31.3 | 23.9 | 42 |  | 17 | Active | 37.4 | 31.3 | 15.6 | Active | 47.5 | Active | Active | Active | Active | Active | 
COC(=O)[C@]12CC[C@@H](C)[C@@](C)(O)[C@H]1C1=CC[C@@H]3[C@@]4(C)CC(=O)[C@H](OC(C)=O)C(C)(C)[C@@H]4CC[C@@]3(C)[C@]1(C)CC2 | 5.6 | 4.4 | 7 | 7.8 | 6.7 | Active | 13.5 | 8.2 | 6.7 | Active |  |  |  |  |  |  | 
COC(=O)[C@]12CC[C@@H](C)[C@@](C)(O)[C@H]1C1=CC[C@@H]3[C@@]4(C)C[C@H](O)[C@H](O)C(C)(C)[C@@H]4CC[C@@]3(C)[C@]1(C)CC2 | > 30 | 18.9 | > 30 | > 30 | 15.3 | Active | > 30 | 22.6 | > 30 | Active |  |  |  |  |  |  | 
COC(=O)[C@]12CC[C@@H](C)[C@@](C)(O)[C@H]1C1=CC[C@@H]3[C@@]4(C)C[C@@H](OC(C)=O)C(=O)C(C)(C)[C@@H]4CC[C@@]3(C)[C@]1(C)CC2 | 28.9 | 9 | > 30 | 31.3 | 18.5 | Active | 28.2 | 14.8 | 25.1 | Active |  |  |  |  |  |  | 
COC(=O)[C@]12CC[C@@H](C)[C@@](C)(O)[C@H]1C1=CC[C@@H]3[C@@]4(C)C[C@@H](O)[C@H](OC(=O)CCl)C(C)(C)[C@@H]4CC[C@@]3(C)[C@]1(C)CC2 | 5.5 | 4.1 | 7.5 | 10 | 4.1 | Active | 6 | 6.9 | 4.2 | Active |  |  |  |  |  |  | 
COC(=O)[C@]12CC[C@@H](C)[C@@](C)(O)[C@H]1C1=CC[C@@H]3[C@@]4(C)CC(=O)[C@H](O)C(C)(C)[C@@H]4CC[C@@]3(C)[C@]1(C)CC2 | > 30 | 17.8 | > 30 |  |  | Active | > 30 | 28.7 | 19.2 | Active |  |  |  |  |  |  | 
COC(=O)[C@]12CC[C@@H](C)[C@@](C)(O)[C@H]1C1=CC[C@@H]3[C@@]4(C)C[C@@H](OC(=O)CCl)[C@H](O)C(C)(C)[C@@H]4CC[C@@]3(C)[C@]1(C)CC2 | 4.5 | 2.6 | 4.6 | 9.7 | 4.6 | Active | 3.7 | 2.6 | 2.1 | Active |  |  |  |  |  |  | 
CC(=O)O[C@@H]1C[C@]2(C)[C@H]3CC=C4[C@H]5[C@](C(=O)O)(CC[C@@H](C)[C@@]5(C)O)CC[C@@]4(C)[C@]3(C)CC[C@H]2C(C)(C)[C@H]1OC(C)=O | > 30 | 17.6 | > 30 | > 30 | 27.3 | Active | > 30 | 20.4 | 32.3 | Active |  |  |  |  |  |  | 
CC1(C)CC[C@]2(C(=O)O)CC[C@]3(C)C(=CC[C@@H]4[C@@]5(C)C[C@@H](O)[C@H](O)C(C)(C)[C@@H]5CC[C@]43C)[C@@H]2C1 |  |  |  |  |  |  |  |  |  |  |  |  | Active |  |  |  | 
C[C@@H]1CC[C@]2(C(=O)O)CC[C@]3(C)C(=CC[C@@H]4[C@@]5(C)C[C@@H](O)[C@H](O)C(C)(C)[C@@H]5CC[C@]43C)[C@@H]2[C@]1(C)O [TOMENTIC ACID] | > 30 | > 30 | 23.4 | 31 | > 30 | Active | 31 | 32.3 | > 30 | Active | 47.7 |  | Active |  |  |  | Active
COC(=O)[C@]12CC[C@@H](C)[C@@](C)(O)[C@H]1C1=CC[C@@H]3[C@@]4(C)C[C@@H](O)C(=O)C(C)(C)[C@@H]4CC[C@@]3(C)[C@]1(C)CC2 | 8.9 | 4.9 | 12.9 | 11.8 | 6.8 | Active | 18 | 9.4 | 7.7 | Active |  |  |  |  |  |  | 
